Data as given in ChEMBL document CHEMBL3779834, “Prenylated Acylphloroglucinols with Leishmanicidal Activity from the Fern Elaphoglossum lindbergii” (J Nat Prod, 2016).

Columns and labels:
[1] = tested on: Leishmania braziliensis; assay: Leshmanicidal activity against promastigote stage of Leishmania braziliensis strand M2904 C192 RJA after 72 hrs by XTT-based microplate reader analysis; assay type: functional, organism-based
Outline: (§1)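 Log-phase promastigotes, grown at 26 °C in Schneider's insect medium (pH 6.8) with 10% heat-inactivated FBS, seeded at 1 × 10^6 parasites/mL. Test substances in DMSO at 0.75−100 μg/mL, 72 h at 26 °C. XTT (1 mg/mL) with PMS (0.06 mg/mL) added, further 4 h at 26 °C, OD read at 450 nm. DMSO 1% negative, amphotericin B 0.5 μg/mL positive control. IC50 = 50% viability decrease, mean ± standard error.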

[2] = tested on: Leishmania amazonensis; assay: Leshmanicidal activity against promastigote stage of Leishmania amazonensis clone 1 AML MHOM/BR/76/LTB-012 after 72 hrs by XTT-based microplate reader analysis; assay type: functional, organism-based; details: clone 1 AML MHOM/BR/76/LTB-012, 72 h; outline: as §1

Compound: CCCCCC(=O)C1=C(O)[C@@](C)(CC=C(C)C)C(O)=C(Cc2c(O)c(CC=C(C)C)c(OC)c(C(=O)CCCCC)c2O)C1=O
- IC50 [1]: 66.5 µM
- IC50 [2]: 151 µM

Compound: CCCC(=O)C1=C(O)[C@@](C)(CC=C(C)C)C(O)=C(Cc2c(O)c3c(c(C(=O)CCC)c2O)OC(C)(C)C=C3)C1=O
- IC50 [1]: 13.6 µM
- IC50 [2]: 16.3 µM

Compound: CCCCCC(=O)C1=C(O)[C@@](C)(CC=C(C)C)C(O)=C(Cc2c(O)c3c(c(C(=O)CCC)c2O)OC(C)(C)C=C3)C1=O
- IC50 [1]: 29.9 µM
- IC50 [2]: 52.4 µM

Compound: CCCCCC(=O)C1=C(O)[C@@](C)(CC=C(C)C)C(O)=C(Cc2c(O)c(CC3=C(O)[C@](C)(CC=C(C)C)C(O)=C(C(=O)CCCCC)C3=O)c(O)c(C(=O)CCC)c2O)C1=O
- IC50 [1]: > 100 µg/mL
- IC50 [2]: > 100 µg/mL

Compound: CCCCCC(=O)c1c(O)c(CC2=C(O)[C@](C)(CC=C(C)C)C(O)=C(C(=O)CCC)C2=O)c(O)c(CC2=C(O)[C@](C)(CC=C(C)C)C(O)=C(C(=O)CCC)C2=O)c1O
- IC50 [1]: 87.7 µM
- IC50 [2]: > 100 µg/mL

Compound: C[C@@H]1[C@H](O)[C@@H](C)/C=C/C=C/C=C/C=C/C=C/C=C/C=C/[C@H](O[C@@H]2O[C@H](C)[C@@H](O)[C@H](N)[C@@H]2O)C[C@@H]2O[C@](O)(C[C@@H](O)C[C@@H](O)[C@H](O)CC[C@@H](O)C[C@@H](O)CC(=O)O[C@H]1C)C[C@H](O)[C@H]2C(=O)O [AMPHOTERICIN B]
- IC50 [1]: 0.12 µM
- IC50 [2]: 0.11 µM
